MEKK3 PB1 HTS: modulators (inhibitors or enhancers) of MEK5 binding to human MEKK3 PB1 domain. binding response (% of control), % at 10 µM. Q99759. hit rate 1.4% among 290,000. bead-based flow cytometry, Alexa488-MEK5 binding to MEKK3; actives lie on both sides; 0 = blocked by unlabeled MEK5, 100 = vehicle;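 active = binding response more than 3 SD above or below the average of its plate-row segment, actives on both sides; inconclusive = wells at one plate position flagged as instrument error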;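 note: Alexa488 bead fluorescence after subtracting the streptavidin-only scavenger bead signal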
Pemphigus Ab inh: inhibitors of pemphigus antibody binding to human desmoglein-3; hit rate 0.48% among 310,000; DSG3-coupled beads, scFv-anti-DSG3-GFP binding, flow cytometry; hits give low values; P32926; binding (percent of control), % at 10 µM;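 active = binding more than 3 SD below its plate's average and above zero; inconclusive = below that plate limit but binding exactly zero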;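 note: hits lower antibody fragment binding to DSG3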
UBC13 inh: inhibitors of human UBC13 polyubiquitin chain formation; P61088; TR-FRET; inhibition, % at 20 µM; hit rate 0.47% among 330,000; in the data active = inhibition above about 45%, passing the limit was not always enough; inconclusive = no clear call, values can overlap the other calls
Apaf1 inhib: human Apaf-1 inhibition; inhibition, % at 20 µM; hit rate 0.71% among 330,000; O14727; reconstituted apoptosome caspase-3 activity, DEVD-Rh110 fluorescence; AID 489030; active = inhibition of at least 40% at 20 µM;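 note: plate controls were DMSO wells for no effect and DEVD-CHO caspase inhibitor wells for full effect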
Target sequence (O14727 whole entry, looked up): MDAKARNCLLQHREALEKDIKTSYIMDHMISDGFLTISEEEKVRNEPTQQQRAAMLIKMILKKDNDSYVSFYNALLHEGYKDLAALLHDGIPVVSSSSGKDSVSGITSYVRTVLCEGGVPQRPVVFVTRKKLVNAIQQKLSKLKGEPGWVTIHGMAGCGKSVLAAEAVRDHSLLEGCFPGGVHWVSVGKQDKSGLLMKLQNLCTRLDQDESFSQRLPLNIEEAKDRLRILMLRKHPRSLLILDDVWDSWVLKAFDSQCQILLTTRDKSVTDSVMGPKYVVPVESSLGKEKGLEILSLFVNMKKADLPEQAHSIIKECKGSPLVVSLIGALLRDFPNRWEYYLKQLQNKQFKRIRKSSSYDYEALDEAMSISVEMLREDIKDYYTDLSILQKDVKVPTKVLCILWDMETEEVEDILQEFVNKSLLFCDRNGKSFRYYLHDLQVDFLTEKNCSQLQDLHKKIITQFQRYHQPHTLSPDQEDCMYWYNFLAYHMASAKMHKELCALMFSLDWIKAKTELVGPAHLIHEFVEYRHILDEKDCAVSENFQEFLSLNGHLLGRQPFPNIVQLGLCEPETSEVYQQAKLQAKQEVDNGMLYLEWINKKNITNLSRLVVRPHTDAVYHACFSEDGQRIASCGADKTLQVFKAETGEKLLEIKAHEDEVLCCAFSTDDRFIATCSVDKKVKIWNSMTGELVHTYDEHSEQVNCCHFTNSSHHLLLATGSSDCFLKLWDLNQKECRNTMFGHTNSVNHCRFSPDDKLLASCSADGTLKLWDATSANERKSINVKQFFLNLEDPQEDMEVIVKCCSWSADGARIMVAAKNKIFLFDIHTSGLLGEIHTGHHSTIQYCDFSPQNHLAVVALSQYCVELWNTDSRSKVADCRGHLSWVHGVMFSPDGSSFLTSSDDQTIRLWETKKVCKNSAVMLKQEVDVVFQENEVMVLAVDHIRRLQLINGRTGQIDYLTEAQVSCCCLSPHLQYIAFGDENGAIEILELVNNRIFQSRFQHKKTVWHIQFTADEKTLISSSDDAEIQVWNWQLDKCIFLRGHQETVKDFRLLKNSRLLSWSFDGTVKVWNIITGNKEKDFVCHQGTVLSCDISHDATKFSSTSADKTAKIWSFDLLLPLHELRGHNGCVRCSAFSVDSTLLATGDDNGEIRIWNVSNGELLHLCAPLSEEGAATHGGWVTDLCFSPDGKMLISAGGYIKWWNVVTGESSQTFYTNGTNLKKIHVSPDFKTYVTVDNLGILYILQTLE
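System: reconstituted apoptosome with Apaf-1, cytochrome c, caspase-9, procaspase-3, dATP; Signal: Rh110 fluorescence intensity; Schedule: 30 min compound preincubation, 50 min activation, room temperature; Reagent: cytochrome c trigger plus (Z-DEVD)2-Rh110 caspase-3 substrate.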
MEKK2 mut-MEK5: signal of MEK5 binding to mutant human MEKK2 PB1 domain; bead flow cytometry, Alexa488-MEK5 binding to MEKK2 mutant; hit rate 0.35% among 290,000; percent response, % at 10 µM; in the data active = percent response above about 24%, passing the limit was not always enough
MEKK2 WT-MEK5: raises or lowers MEK5 binding to wildtype human MEKK2 PB1 domain. binding response (% of control), % at 10 µM. bead flow cytometry, Alexa488-MEK5 binding to MEKK2 WT; actives lie on both sides. hit rate 1.1% among 290,000. Q9Y2U5. AID 1531; in the data active = binding response below about 67% or above about 130%; inconclusive = no clear call, values can overlap the other calls; inactive = in between
MEKK2wt confirm: raises or lowers MEK5 binding to wildtype human MEKK2, retest. shares compounds with MEKK3 PB1 HTS. hit rate 2.4% among 5,900. binding response (% of control), % at 10 µM. bead flow cytometry, Alexa488-MEK5 binding to MEKK2 WT; actives lie on both sides; in the data active = binding response below about 16% or above about 210%; inactive = in between
MEKK2mut confirm: signal of MEK5 binding to mutant human MEKK2, retest | shares compounds with MEKK3 PB1 HTS | bead flow cytometry, Alexa488-MEK5 binding to MEKK2 mutant | percent response, % at 10 µM | hit rate 2% among 5,900; in the data active = percent response mostly above about 71%, no sharp cut-off; inactive = mostly below about 38%;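 note: higher means compound restores mutant binding toward wildtype level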
MEKK3 confirm: confirmation of inhibitors of MEK5 binding to human MEKK3 | shares compounds with MEKK3 PB1 HTS | bead flow cytometry, Alexa488-MEK5 binding to MEKK3; hits give low values | binding response (% of control), % at 10 µM | hit rate 1.8% among 5,900 | AID 1894;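 active = binding response below 72% of control, or above a set upper limit, though filed actives all read lower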;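 note: 100% = DMSO only wells and 0% = binding blocked by excess unlabeled MEK5; lower values mean stronger disruption of MEK5 binding to MEKK3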
* hit, by the source's call; ! = a repeat was not active; [ ] = remark or other dose. Sampled rows, rich in hits. Any-hit rate of the full collection: about 3.2%.

Screening O=c1oc2ccccc2nc1/C=C(O)/C=C\c1ccccc1 returned MEKK3 PB1 HTS 82.0*[inhibitor], Pemphigus Ab inh 102.8, UBC13 inh -21.8, Apaf1 inhib 1.2, MEKK2 mut-MEK5 -28.0, MEKK2 WT-MEK5 61.0*[inhibitor], MEKK2wt confirm 77.0, MEKK2mut confirm -15.0 and MEKK3 confirm 100.0.
`CC(=O)N/C(=N\c1nc(C)cc(C)n1)Nc1ccc(Cl)cc1Cl` gave MEKK3 PB1 HTS 96.0, Pemphigus Ab inh 97.6, UBC13 inh 8.6, Apaf1 inhib 2.1, MEKK2 mut-MEK5 -1.0 and MEKK2 WT-MEK5 92.0.
Screening COc1ccc(/C=N/NC(=O)c2[nH]c3ccc(Br)cc3c2-c2ccccc2)cc1 returned MEKK3 PB1 HTS 147.0*, Pemphigus Ab inh 83.3, UBC13 inh -4.2, Apaf1 inhib -3.8, MEKK2 mut-MEK5 0.0, MEKK2 WT-MEK5 103.0, MEKK2wt confirm 96.0, MEKK2mut confirm -7.0 and MEKK3 confirm 101.0.
Screening CCC(/C=C1\Sc2ccc(OC)cc2N1CC)=C\c1sc2ccc(OC)cc2[n+]1CCCS(=O)(=O)[O-] returned MEKK3 PB1 HTS 56.0*[inhibitor], Pemphigus Ab inh 95.5, UBC13 inh -20.3, Apaf1 inhib 9.2, MEKK2 mut-MEK5 -45.0, MEKK2 WT-MEK5 6.0*[inhibitor], MEKK2wt confirm 17.0*[inhibitor], MEKK2mut confirm -32.0 and MEKK3 confirm 64.0*.
`COc1ccc(NC(=O)COC(=O)CNC(=O)C2CCCCC2)cc1OC` gave Pemphigus Ab inh 95.8, UBC13 inh -0.5 and Apaf1 inhib 2.1.
Screening COc1cccc(/C=N/NC(=O)C(=O)Nc2ccccc2OC(F)(F)C(F)F)c1 returned MEKK3 PB1 HTS 149.0*, Pemphigus Ab inh 92.5, UBC13 inh -5.7, Apaf1 inhib -7.4, MEKK2 mut-MEK5 1.0, MEKK2 WT-MEK5 111.0, MEKK2wt confirm 104.0, MEKK2mut confirm 7.0 and MEKK3 confirm 104.0.
Screening CCN(CC)Cc1c(O)ccc2c(=O)c(-c3ccccc3OC)coc12 returned MEKK3 PB1 HTS 102.0, Pemphigus Ab inh 115.2, UBC13 inh 11.8, Apaf1 inhib -1.2, MEKK2 mut-MEK5 1.0 and MEKK2 WT-MEK5 104.0.
CCN(C(=O)CSc1ncccc1C(=O)Oc1cccc([N+](=O)[O-])c1)c1cccc(C)c1 was read as MEKK3 PB1 HTS 138.0*, Pemphigus Ab inh 99.9, UBC13 inh 1.6, Apaf1 inhib 29.1, MEKK2 mut-MEK5 1.0, MEKK2 WT-MEK5 107.0, MEKK2wt confirm 101.0, MEKK2mut confirm 1.0 and MEKK3 confirm 104.0.
`COc1ccc(NC(=O)c2cccc3c2C(=O)c2ccc(-c4ccc(F)cc4OCc4ccccc4)cc2S3(=O)=O)cc1` gave Pemphigus Ab inh 97.5, UBC13 inh -14.7 and Apaf1 inhib 2.0.
Screening Cc1[nH]c(=O)[nH]c(=O)c1S(=O)(=O)Nc1ccc(F)cc1Cl returned MEKK3 PB1 HTS 105.0, Pemphigus Ab inh 124.0, UBC13 inh 4.8, Apaf1 inhib -3.8, MEKK2 mut-MEK5 10.0 and MEKK2 WT-MEK5 105.0.
`CC(C)(C)C(=O)NNC(=O)c1cnccn1` gave MEKK3 PB1 HTS 102.0, Pemphigus Ab inh 87.2, UBC13 inh 0.8, Apaf1 inhib -5.1, MEKK2 mut-MEK5 7.0 and MEKK2 WT-MEK5 104.0.
`CCN(CC)Cc1c(O)ccc2c(=O)c(-c3ccccc3Cl)coc12` gave MEKK3 PB1 HTS 104.0, Pemphigus Ab inh 106.0, UBC13 inh 12.9, Apaf1 inhib 0.7, MEKK2 mut-MEK5 25.0*, MEKK2 WT-MEK5 102.0, MEKK2wt confirm 102.0, MEKK2mut confirm -1.0 and MEKK3 confirm 102.0.
Screening Cc1occc1-c1nnc(SCC(=O)N2CCOCC2)o1 returned MEKK3 PB1 HTS 2.0*[inhibitor], Pemphigus Ab inh 101.0, UBC13 inh -11.4, Apaf1 inhib 2.5, MEKK2 mut-MEK5 -18.0, MEKK2 WT-MEK5 3.0*[inhibitor], MEKK2wt confirm 102.0, MEKK2mut confirm -1.0 and MEKK3 confirm 102.0.
For O=S1(=O)NC(CC2=CCCCC2)C2CCCCC2O1 (stereo not drawn) the results were MEKK3 PB1 HTS 97.0, Pemphigus Ab inh 110.1, UBC13 inh 5.8, Apaf1 inhib 8.4, MEKK2 mut-MEK5 -6.0 and MEKK2 WT-MEK5 94.0.
Screening O=C(Nc1ccncc1)Nc1cccc(C(F)(F)F)c1 returned MEKK3 PB1 HTS 100.0, Pemphigus Ab inh 107.5, UBC13 inh 14.0, Apaf1 inhib 18.4, MEKK2 mut-MEK5 -3.0 and MEKK2 WT-MEK5 101.0.
`CN(C)CCCN(C(=O)c1ccc(S(=O)(=O)N(C)C)cc1)c1nc2cc3c(cc2s1)OCO3` gave MEKK3 PB1 HTS 101.0, Pemphigus Ab inh 100.6, UBC13 inh 33.1, Apaf1 inhib -14.8, MEKK2 mut-MEK5 9.0 and MEKK2 WT-MEK5 114.0.
For CC(C)NCC(O)c1ccc(NS(C)(=O)=O)cc1 (stereo not drawn) the results were MEKK3 PB1 HTS 122.0*!, Pemphigus Ab inh 108.1, UBC13 inh 7.6, Apaf1 inhib -11.3, MEKK2 mut-MEK5 6.0, MEKK2 WT-MEK5 119.0, MEKK2wt confirm 101.0, MEKK2mut confirm -5.0 and MEKK3 confirm 99.0.
Screening COc1ccc(/C=C2\SC(=S)N(CCC(=O)N3CCCCC3)C2=O)cc1 returned MEKK3 PB1 HTS 101.0, Pemphigus Ab inh 100.1, UBC13 inh -10.6, Apaf1 inhib 22.0, MEKK2 mut-MEK5 3.0 and MEKK2 WT-MEK5 98.0.
For COc1cc(NCc2ccccc2O)c2ncccc2c1 the results were MEKK3 PB1 HTS 102.0, Pemphigus Ab inh 81.2, UBC13 inh -4.6, Apaf1 inhib 18.3, MEKK2 mut-MEK5 5.0 and MEKK2 WT-MEK5 103.0.
For CC(C)CCNC(=S)Nc1ccc(Br)cc1 the results were MEKK3 PB1 HTS 85.0, Pemphigus Ab inh 111.3, UBC13 inh 7.6, Apaf1 inhib -6.7, MEKK2 mut-MEK5 -2.0 and MEKK2 WT-MEK5 92.0.

Screening data: PubChem BioAssay, several laboratories
